Only some compounds are listed: those with a hit (about 2.6% of all), similar ones and a draw of the others.
PRMT1 FP inh – inhibitors of human PRMT1. recombinant PRMT1, activity-based probe fluorescence polarization. inhibition, % at 2.79 µM. hit rate 1.3% among 370,000. AID 652257;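 active = inhibition above about 21% made by adding two undisclosed values, limit read from the data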
GSTO1 counter – GSTO1 inhibition, counter-screen for RBBP9 inhibitors. P78417. recombinant GSTO1, activity-based probe fluorescence polarization. inhibition, % at 5.96 µM. hit rate 1.1% among 300,000. AID 1974;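 active = inhibition above the campaign mean inhibition plus 3 SD, cut at about 35% in these data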;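 also: 0% = GSTO1-1 with DMSO and 100% = wells lacking GSTO1-1 enzyme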
PAD4 FP inh – blocks human protein arginine deiminase 4; recombinant PAD4, RCA probe fluorescence polarization; inhibition, % at 6.36 µM; hit rate 0.41% among 330,000; AID 485272;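 active = percent inhibition above a cutoff equal to the mean of all tested compounds plus 3 SD, cut at about 15% in these data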;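 also: 0% = PAD4 with RCA probe and DMSO and 100% = probe without PAD4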
Target sequence (Q9UM07 whole entry, looked up): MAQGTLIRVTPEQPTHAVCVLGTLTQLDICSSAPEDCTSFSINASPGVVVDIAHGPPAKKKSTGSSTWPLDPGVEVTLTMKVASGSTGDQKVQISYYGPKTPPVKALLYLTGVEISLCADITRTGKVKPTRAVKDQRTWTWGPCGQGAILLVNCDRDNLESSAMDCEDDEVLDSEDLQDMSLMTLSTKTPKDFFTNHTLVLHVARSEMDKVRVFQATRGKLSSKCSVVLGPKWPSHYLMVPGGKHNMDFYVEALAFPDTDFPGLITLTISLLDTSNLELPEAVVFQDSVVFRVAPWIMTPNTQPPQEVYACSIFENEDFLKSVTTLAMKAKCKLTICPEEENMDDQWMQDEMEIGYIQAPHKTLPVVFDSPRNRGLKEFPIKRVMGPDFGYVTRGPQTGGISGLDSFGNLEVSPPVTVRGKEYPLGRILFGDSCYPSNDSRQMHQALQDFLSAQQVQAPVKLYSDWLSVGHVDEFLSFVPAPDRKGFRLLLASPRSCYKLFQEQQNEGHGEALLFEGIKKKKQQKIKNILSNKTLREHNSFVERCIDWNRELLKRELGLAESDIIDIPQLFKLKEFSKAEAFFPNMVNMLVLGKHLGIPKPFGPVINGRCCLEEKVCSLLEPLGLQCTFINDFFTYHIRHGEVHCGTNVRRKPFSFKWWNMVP
TDP2 absorb – TDP2 (human) inhibition, absorbance primary screen | recombinant TDP2, T5PNP hydrolysis, p-nitrophenol absorbance 415 nm | inhibition, % at 12.8 µM | hit rate 0.34% among 370,000;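 active = inhibition above the mean of all tested compounds plus 3 SD, set per campaign, cut at about 25% in these data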;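 also: 0% = DMSO with enzyme and 100% = buffer with substrate but no TDP2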
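Read-out basis: percent inhibition. System: recombinant human TDP2. Buffer or medium: Mg2+-containing Tris-HCl buffer, pH 7.5. Repeats: single replicate. Timing: reaction 2 h, 37 °C. Benchmarks: high control without enzyme, low control DMSO plus TDP2. Probe or stimulus: 5 mM T5PNP. Doses: 12.8 µM only. Measured by: epi absorbance of p-nitrophenol freed from T5PNP by hydrolysis.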
Apaf-1 inh – blocks human Apaf-1 apoptosome activity; AID 489030; hit rate 0.71% among 330,000; reconstituted apoptosome caspase-3 activity, DEVD-Rh110 fluorescence; inhibition, % at 20 µM; active = inhibition of at least 40% at 20 µM;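 also: plate controls were DMSO wells for no effect and DEVD-CHO caspase inhibitor wells for full effect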
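Assay system – apoptosome proteins · Medium – Hepes buffer, pH 7.5 · Also added – cytochrome c with DEVD-Rh110 · Timing – 30 min compound preincubation, 50 min activation, room temperature · Detection – Rh110 fluorescence, excitation 480 nm, emission 540 nm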
PRMT1 inh conf – confirmation of human PRMT1 inhibitors; hit rate 42% among 3,300; inhibition, % at 2.79 µM; recombinant His-PRMT1, activity-based probe fluorescence polarization; AID 687036; shares compounds with PRMT1 FP inh;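 active = mean inhibition across replicates above the hit cutoff derived for the earlier primary screen, cut at about 22% in these data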
* hit, by the source's call; . = no result given.

SMILES | PRMT1 FP inh | GSTO1 counter | PAD4 FP inh | TDP2 absorb | Apaf-1 inh | PRMT1 inh conf
O=C1NC(=O)N(CCC2=CCCCC2)C(=O)/C1=C\c1cccs1 | 31* | 4 | -14 | 0 | 11 | 18
O=C1NC(=S)NC(=O)C1=Cc1cccn1-c1ccc(O)cc1 | 42* | . | . | -3 | . | 68*
Cc1cc(N2CCNC[C@@H]2C)ccc1N1CC[C@@H](O)C1 | 47* | . | . | 4 | . | 3
O=[N+]([O-])c1cccc(O)c1 | 6 | . | 0 | 0 | -3 | .
O=C1NC(=O)N(c2cccc(Cl)c2)C(=O)/C1=C\c1ccc(Sc2nc3ccccc3[nH]2)o1 | 33* | -159 | -26 | 0 | 0 | 42*
Nc1cc(Cl)c2nonc2c1[N+](=O)[O-] | 41* | 12 | -1 | -7 | . | 10
COc1ccc(CN2C(=O)NC(=O)/C(=C\c3ccco3)C2=O)cc1 | 16 | 11 | -8 | -3 | 20 | .
COc1ccc2c(c1)C13CCCC[C@@H]1C(C2)N(C)CC3 (stereo partly drawn) | 136* | 4 | -4 | -9 | -8 | 4
Nc1c(C(=O)NCc2ccco2)c2nc3ccccc3nc2n1Cc1ccccc1 | 1 | -2 | -4 | 20 | 23 | .
CN(CC=CCN(C)P(=S)(N1CC1)N1CC1)P(=S)(N1CC1)N1CC1 | 52* | . | . | -2 | . | -6
CC1=NNC(=O)C1Br (stereo not drawn) | 50* | . | . | 13 | . | 74*
COc1ccccc1C=C1C(=O)NC(=S)NC1=O | 30* | . | . | -2 | . | 39*
Cc1ccc2[nH]c3c(c2c1)CN(C(=O)CN1C[C@H]2C[C@@H](C1)c1cccc(=O)n1C2)CC3 | 50* | -4 | -2 | 13 | 6 | 1
COc1ccccc1/C=C1\C(=O)NC(=S)N(c2ccccc2)C1=O | 38* | 2 | 0 | -10 | 0 | 21*
N#CC1c2ccccc2-n2nncc2CN1C(=O)c1ccc([N+](=O)[O-])o1 (stereo not drawn) | 2 | . | . | 6 | . | .
CN1c2ccc(Br)cc2[C@H]2NCC[C@H]2[C@H]1CO | 2 | . | . | -1 | . | .
C[C@H]1CN([C@@H](C)CO)C(=O)CCCn2nncc2CO[C@H]1CN(C)C(=O)Oc1ccc2ccccc2c1 | -3 | . | . | -7 | . | .
CN1C(=O)C(=Cc2c(OCc3cnc(Cl)s3)ccc3ccccc23)C(=O)N(C)C1=O | 44* | 7 | 1 | -4 | 8 | -1
CN1CC[C@@H]2CN[C@H](c3ccccc3Br)C[C@@H]21 | -1 | . | . | 2 | . | .
Oc1ccc(C2=CCNCC2)cc1O | 25* | 34 | 5 | 4 | -8 | 28*
CN(C)c1nc(-c2ccccc2)[n+](C)s1 | 34* | 11 | -1 | 5 | -1 | 22*
Cc1nn(C2CCOC(C)(C)C2)c2c1C(c1ccc(OC(C)C)cc1)SCC(=O)N2 (stereo not drawn) | 28* | 4 | -2 | 6 | 0 | 41*
O=C1NC(=S)N(c2ccccc2)C(=O)/C1=C/c1ccco1 | 55* | 0 | -18 | 7 | 9 | 74*
COC1C(C)OC(OC2CC(C)(O)Cc3cc4c(c(O)c32)C(=O)c2c(O)cc3c(c2C4=O)OC2OC3(C)C(O)C(N(C)C)C2O)C(OC)C1(C)OC (stereo not drawn) | 124* | . | . | -3 | . | 98*
C[C@H]1CNCCN1c1ccc(N2CC[C@@H](O)C2)c(C#N)c1 | -1 | . | . | 4 | . | .
SMILES | PRMT1 FP inh | GSTO1 counter | PAD4 FP inh | TDP2 absorb | Apaf-1 inh | PRMT1 inh conf
CCOC(=O)CC(SP1(=S)OCC2(CCCCC2)CO1)C(=O)OCC (stereo not drawn) | 25* | . | . | 2 | . | 18
CS(=O)(=O)N1Cc2cc(Br)ccc2-n2nncc2C1 | -9 | . | . | 1 | . | .
Cc1cc2c(cc1C)NP(=S)(c1ccccc1)N2 | -1 | . | . | 4 | . | .
CCN1C(=O)C(=C/C=C/c2ccco2)C(=O)N(CC)C1=S | 27* | -160 | -33 | -4 | 15 | 34*
CC(CC(C)(C)N1CC1)=NO | -2 | . | . | -6 | . | .
O=[N+]([O-])c1ccc(N2CCCC2)c2ccncc12 | 1 | 10 | -15 | -5 | 34 | .
CCC1(NS(=O)(=O)c2ccc(N)cc2)C(=O)N(C)C(=O)N(C)C1=O | -1 | . | . | 0 | . | .
C[C@@H]1COc2cccc(N3CCN(C)CC3)c2S(=O)(=O)N1 | -4 | . | . | 5 | . | .
O=C(Nc1ccc2ccccc2c1)c1nn(C23CC4CC(CC(C4)C2)C3)cc1Br | 2 | -2 | -4 | 5 | 5 | .

High-throughput results (PubChem)
